Experimental data: ChEMBL document CHEMBL3751694, “1-Piperazinylphthalazines as potential VEGFR-2 inhibitors and anticancer agents: Synthesis and in vitro biological evaluation” (Eur J Med Chem, 2016)

How the values were obtained:
Assay type in all cases: functional
[1] = system: NCI-H522; assay: Growth inhibition of human NCI-H522 cells at 10 uM after 48 hrs by SRB method; conditions: NCI-H522, 48 h, read-out: GI
Outline: (§1)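 NCI 56-line primary screen at a single 10^-5 M concentration. Cells grown in RPMI 1640 with 5% FBS and 2 mM L-glutamine, plated at 5000–40,000 cells/well, then preincubated for 24 h. Exposure was 48 h at 37 °C and 5% CO2. Adherent cells were fixed with cold TCA at 10% final, suspension cells at 16%. Staining used 0.4% SRB, read at 515 nm. Results are % growth inhibition relative to control.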

[2] = Growth inhibition of human MOLT4 cells at 10 uM after 48 hrs by SRB method; conditions: MOLT-4, 48 h, read-out: GI; outline: as §1
[3] = system: K562; assay: Growth inhibition of human K562 cells at 10 uM after 48 hrs by SRB method; conditions: K562, 48 h, read-out: GI; outline: as §1
[4] = system: T47D; assay: Growth inhibition of human T47D cells at 10 uM after 48 hrs by SRB method; conditions: read-out: GI
Outline: (§2)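 NCI 56-line screen, single-dose primary assay at 10^-5 M. Cells grown in RPMI 1640 with 5% FBS and 2 mM L-glutamine, plated at 5000–40,000 cells/well and held 24 h at 37 °C, 5% CO2 before drug addition. Compound was given from DMSO stock, exposure 48 h, then TCA fixation and SRB staining with absorbance at 515 nm. % growth is taken relative to time-zero and untreated controls.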

[5] = system: MDA-MB-468; assay: Growth inhibition of human MDA-MB-468 cells at 10 uM after 48 hrs by SRB method; conditions: MDA-MB-468, 48 h, read-out: GI; outline: as §1
[6] = system: MCF7; assay: Growth inhibition of human MCF7 cells at 10 uM after 48 hrs by SRB method; conditions: MCF7, 48 h, read-out: GI; outline: as §1
[7] = Growth inhibition of human PC3 cells at 10 uM after 48 hrs by SRB method; conditions: PC-3, 48 h, read-out: GI; outline: as §1
[8] = system: A498; assay: Growth inhibition of human A498 cells at 10 uM after 48 hrs by SRB method; conditions: A498, 48 h, read-out: GI; outline: as §1
[9] = Growth inhibition of human UACC62 cells at 10 uM after 48 hrs by SRB method; conditions: UACC-62, 48 h, read-out: GI; outline: as §2
[10] = system: SK-MEL-5; assay: Growth inhibition of human SK-MEL-5 cells at 10 uM after 48 hrs by SRB method; conditions: SK-MEL-5, 48 h, read-out: GI; outline: as §1
[11] = system: A549; assay: Growth inhibition of human A549 cells at 10 uM after 48 hrs by SRB method; conditions: A549, 48 h, read-out: GI; outline: as §1
[12] = system: SR; assay: Growth inhibition of human SR cells at 10 uM after 48 hrs by SRB method; conditions: read-out: GI; outline: as §1
[13] = Growth inhibition of human […] cells at 10 uM after 48 hrs by SRB method; conditions: read-out: GI; outline: as §1
[14] = system: CCRF-CEM; assay: Growth inhibition of human CCRF-CEM cells at 10 uM after 48 hrs by SRB method; conditions: read-out: GI; outline: as §1
[15] = Growth inhibition of human BT549 cells at 10 uM after 48 hrs by SRB method; conditions: BT-549, 48 h, read-out: GI; outline: as §1
[16] = Growth inhibition of human UO31 cells at 10 uM after 48 hrs by SRB method; conditions: UO-31, 48 h, read-out: GI; outline: as §2
[17] = Growth inhibition of human IGROV1 cells at 10 uM after 48 hrs by SRB method; conditions: IGROV-1, 48 h, read-out: GI; outline: as §1
[18] = system: HT-29; assay: Growth inhibition of human HT-29 cells at 10 uM after 48 hrs by SRB method; conditions: HT-29, 48 h, read-out: GI; outline: as §1
[19] = Growth inhibition of human COLO205 cells at 10 uM after 48 hrs by SRB method; conditions: COLO 205, 48 h, read-out: GI; outline: as §1
[20] = Growth inhibition of human HOP92 cells at 10 uM after 48 hrs by SRB method; conditions: HOP-92, 48 h, read-out: GI; outline: as §1
[21] = system: MDA-MB-231; assay: Growth inhibition of human MDA-MB-231 cells at 10 uM after 48 hrs by SRB method; conditions: MDA-MB-231, 48 h, read-out: GI; outline: as §1
[22] = system: SK-MEL-2; assay: Growth inhibition of human SK-MEL-2 cells at 10 uM after 48 hrs by SRB method; conditions: SK-MEL-2, 48 h, read-out: GI; outline: as §1
[23] = Growth inhibition of human HL-60(TB) cells at 10 uM after 48 hrs by SRB method; conditions: HL-60, 48 h, read-out: GI
Outline: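 NCI single-dose primary screen at 10^-5 M, 48 h exposure. Cells grown in RPMI 1640 with 5% FBS and 2 mM L-glutamine. Suspension cells fixed in situ with TCA (final 16%), stained with SRB, absorbance read at 515 nm. Percent growth inhibition calculated against time-zero and untreated control plates.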

[24] = Growth inhibition of human OVCAR8 cells at 10 uM after 48 hrs by SRB method; conditions: OVCAR-8, 48 h, read-out: GI; outline: as §1
[25] = system: NCI-H226; assay: Growth inhibition of human NCI-H226 cells at 10 uM after 48 hrs by SRB method; conditions: NCI-H226, 48 h, read-out: GI; outline: as §1

O=C(CN1CCN(c2nnc(-c3ccccc3)c3ccccc23)CC1)c1ccc(Cl)cc1 showed an inhibition of growth at 10 µM [1] of 57%, an inhibition of growth at 10 µM [2] of 30% and an inhibition of growth at 10 µM [3] of 33%. For the same molecule, the inhibition of growth at 10 µM [4] was 41% and the inhibition of growth at 10 µM [5] was 38%.

For O=C(CN1CCN(c2nnc(-c3ccccc3)c3ccccc23)CC1)Nc1cccc(C(F)(F)F)c1, the inhibition of growth at 10 µM [6] was 41%, the inhibition of growth at 10 µM [7] was 40% and the inhibition of growth at 10 µM [8] was 32%. It also gave an inhibition of growth at 10 µM [9] of 41%, an inhibition of growth at 10 µM [10] of 41% and an inhibition of growth at 10 µM [1] of 53%. The inhibition of growth at 10 µM [11] was 34%, the inhibition of growth at 10 µM [12] was 55% and the inhibition of growth at 10 µM [13] was 46%. For the same molecule, the inhibition of growth at 10 µM [2] was 52%, the inhibition of growth at 10 µM [3] was 38% and the inhibition of growth at 10 µM [14] was 31%. It also gave an inhibition of growth at 10 µM [4] of 59% and an inhibition of growth at 10 µM [5] of 60%.

With CC(=O)c1sc(NC(=O)CN2CCN(c3nnc(-c4ccccc4)c4ccccc34)CC2)nc1C the inhibition of growth at 10 µM [15] was 34%, the inhibition of growth at 10 µM [7] was 53% and the inhibition of growth at 10 µM [16] was 43%. The inhibition of growth at 10 µM [8] was 45%, the inhibition of growth at 10 µM [17] was 40% and the inhibition of growth at 10 µM [10] was 33%. It also gave an inhibition of growth at 10 µM [18] of 31%, an inhibition of growth at 10 µM [19] of 30% and an inhibition of growth at 10 µM [1] of 41%. It also gave an inhibition of growth at 10 µM [20] of 70%, an inhibition of growth at 10 µM [12] of 49% and an inhibition of growth at 10 µM [13] of 45%. The inhibition of growth at 10 µM [2] was 52%, the inhibition of growth at 10 µM [4] was 81% and the inhibition of growth at 10 µM [5] was 49%. The inhibition of growth at 10 µM [21] was 41%.

Work on O=C(CN1CCN(c2nnc(-c3ccccc3)c3ccccc23)CC1)Nc1ccc(Cl)cc1 yielded an inhibition of growth at 10 µM [7] of 32%, an inhibition of growth at 10 µM [16] of 34% and an inhibition of growth at 10 µM [8] of 36%. It also gave an inhibition of growth at 10 µM [22] of 33%, an inhibition of growth at 10 µM [1] of 53% and an inhibition of growth at 10 µM [12] of 40%. It also gave an inhibition of growth at 10 µM [13] of 40%, an inhibition of growth at 10 µM [2] of 41% and an inhibition of growth at 10 µM [3] of 30%. The inhibition of growth at 10 µM [23] was 30%, the inhibition of growth at 10 µM [4] was 57% and the inhibition of growth at 10 µM [5] was 53%.

For O=C(CN1CCN(c2nnc(-c3ccccc3)c3ccccc23)CC1)Nc1c(Cl)cccc1Cl, the inhibition of growth at 10 µM [7] was 34%, the inhibition of growth at 10 µM [16] was 38% and the inhibition of growth at 10 µM [24] was 35%. The inhibition of growth at 10 µM [10] was 44%, the inhibition of growth at 10 µM [1] was 34% and the inhibition of growth at 10 µM [25] was 30%. The inhibition of growth at 10 µM [20] was 47%, the inhibition of growth at 10 µM [12] was 40% and the inhibition of growth at 10 µM [13] was 48%. The inhibition of growth at 10 µM [2] was 42%, the inhibition of growth at 10 µM [3] was 43% and the inhibition of growth at 10 µM [23] was 38%. The inhibition of growth at 10 µM [4] was 60% and the inhibition of growth at 10 µM [5] was 43%.
